Measurements: ChEMBL document CHEMBL2062365, “Suppressive effects of coumarins from Mammea siamensis on inducible nitric oxide synthase expression in RAW264.7 cells” (Bioorg Med Chem, 2012)

Columns and labels:
RAW264.7 [1] = assay: Antiinflammatory activity in mouse RAW264.7 cells assessed as inhibition of LPS-induced NO production relative to control; assay type: functional, cell-based
Method in brief: (§1)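 RAW264.7 cells (DMEM, 10% FBS, 37 °C, 5% CO2) seeded at 2.5 × 10^5 cells/well. After 6 h, nonadherent cells were washed off. Adherent cells were exposed to test compound for 10 min, then to LPS (E. coli 055:B5, final 10 µg/mL) for 18 h. Supernatant nitrite was measured by Griess reaction. Inhibition % = (A−B)/(A−C)×100, with C as the no-LPS control. IC50 was read graphically; N = 4, mean ± SEM. CAPE was the reference.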

RAW264.7 [2] = assay: Antiinflammatory activity in mouse RAW264.7 cells assessed as inhibition of LPS-induced NO production at 30 uM relative to control; assay type: functional; method in brief: as §1

Q: How did the IC50 (RAW264.7 [1]) turn out when `Oc1c2ccccc2c2c3c(cccc13)N=N2` [SP-600125] was run?
A: 17 µM

Q: What about the inhibition at 30 µM (RAW264.7 [2]) of the same compound?
A: 74.6%
